Test results from ChEMBL document CHEMBL4725283, “Selective Peptidomimetic Inhibitors of NTMT1/2: Rational Design, Synthesis, Characterization, and Crystallographic Studies” (J Med Chem, 2020).
Activity calls are given as the source filed them. No cut-off for these calls is given here.

Tests used:
[1] = molecular target: T1, N-terminal Xaa-Pro-Lys N-methyltransferase 1 (Homo sapiens, UniProt Q9BV86); assay: (§1) Inhibition of recombinant human full-length His6-tagged NTMT1 (1 to 222 residues) expressed in Escherichia coli BL21-CodonPlus(DE3)-RIL competent cells pre-incubated for 10 mins in presence of SAM and SAHH before RCC1-6 addition and measured after 15 mins by fluorescence based SAHH-coupled assay
T1 sequence (Q9BV86 whole entry): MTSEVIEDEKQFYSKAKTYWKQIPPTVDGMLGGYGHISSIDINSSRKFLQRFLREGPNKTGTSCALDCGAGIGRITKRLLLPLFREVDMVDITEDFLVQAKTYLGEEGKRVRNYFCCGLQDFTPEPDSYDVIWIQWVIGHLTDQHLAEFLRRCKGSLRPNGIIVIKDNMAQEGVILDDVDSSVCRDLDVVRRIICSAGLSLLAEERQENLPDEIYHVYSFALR
Summary of the method: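 Pre-incubated 10 min at 37 °C, then started with RCC1-6 (10 µL of 50 µM stock in 100 µL). Line 11 screened at 30 µM; line 12 used 0–100 µM three-fold series, four-parameter fit. Triplicate.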

[2] = molecular target: T2, Histone-lysine N-methyltransferase EHMT2 (Homo sapiens, UniProt Q96KQ7); assay: Inhibition of human His-tagged G9a (913 to 1193 residues) expressed in Escherichia coli BL21-CodonPlus(DE3)-RIL using H3-21 peptide as substrate preincubated for 10 mins in presence of SAM followed by substrate addition by fluorescence assay
T2 sequence (Q96KQ7 whole entry): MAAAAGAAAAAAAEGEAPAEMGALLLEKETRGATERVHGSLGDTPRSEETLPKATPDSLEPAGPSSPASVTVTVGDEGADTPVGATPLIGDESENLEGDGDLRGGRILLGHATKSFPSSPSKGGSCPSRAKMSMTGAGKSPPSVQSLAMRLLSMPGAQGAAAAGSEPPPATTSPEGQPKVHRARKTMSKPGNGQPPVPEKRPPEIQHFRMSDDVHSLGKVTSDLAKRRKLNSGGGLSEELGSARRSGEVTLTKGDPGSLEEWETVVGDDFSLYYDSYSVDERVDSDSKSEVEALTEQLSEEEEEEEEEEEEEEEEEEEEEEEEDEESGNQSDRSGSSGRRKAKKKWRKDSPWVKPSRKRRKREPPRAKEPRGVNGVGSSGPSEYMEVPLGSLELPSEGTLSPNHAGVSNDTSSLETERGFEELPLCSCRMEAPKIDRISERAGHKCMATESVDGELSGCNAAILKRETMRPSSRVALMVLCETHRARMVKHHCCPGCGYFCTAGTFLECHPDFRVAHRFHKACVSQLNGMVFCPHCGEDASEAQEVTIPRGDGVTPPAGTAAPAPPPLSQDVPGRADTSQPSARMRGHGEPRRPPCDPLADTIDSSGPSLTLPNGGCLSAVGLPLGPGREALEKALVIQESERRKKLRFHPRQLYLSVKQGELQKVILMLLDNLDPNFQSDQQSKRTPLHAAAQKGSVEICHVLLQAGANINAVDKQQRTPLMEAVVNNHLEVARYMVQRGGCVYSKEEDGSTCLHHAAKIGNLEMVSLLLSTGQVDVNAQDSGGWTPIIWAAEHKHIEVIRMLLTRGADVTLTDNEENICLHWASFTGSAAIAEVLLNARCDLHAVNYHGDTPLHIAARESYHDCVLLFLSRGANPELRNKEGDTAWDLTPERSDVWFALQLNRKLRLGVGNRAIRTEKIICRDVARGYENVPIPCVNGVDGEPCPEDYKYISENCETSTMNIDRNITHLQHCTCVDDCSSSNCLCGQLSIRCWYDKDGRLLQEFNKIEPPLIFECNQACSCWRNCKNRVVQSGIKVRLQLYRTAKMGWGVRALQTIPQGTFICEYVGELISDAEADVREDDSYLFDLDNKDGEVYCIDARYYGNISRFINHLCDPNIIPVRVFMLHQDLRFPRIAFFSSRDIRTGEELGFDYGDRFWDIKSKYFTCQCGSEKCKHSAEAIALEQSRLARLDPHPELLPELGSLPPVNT

[3] = molecular target: T3, N-terminal Xaa-Pro-Lys N-methyltransferase 1 (Homo sapiens) (UniProt Q9BV86); assay: as §1, with “Competitive inhibition of” for “Inhibition of”, “of fixed” for “of”, “before varying levels of” for “before”; details: time 25.0 min
T3 sequence (whole entry): T1 sequence (Q9BV86 whole entry)
Summary of the method: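 After 10 min at 37 °C, started with RCC1-6 at 0.5, 1, 1.5, 2, 4 or 8 µM. Read Ex 370/Em 500 nm for 15 min at 37 °C. Triplicate IC50 at each level plotted against [RCC1-6]/Km.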

Homo sapiens [4] = species on record: Homo sapiens; assay: Selectivity for human NTMT1 over GST-tagged human METTL21A at 100 uM
Summary of the method: (§2)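 Panel of 41 PKMTs, PRMTs, DNMTs and NTMT1/2, tested at 100 µM compound in duplicate (n=2).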

Homo sapiens [5] = species on record: Homo sapiens; assay: Selectivity for human NTMT1 over human NSD1 at 100 uM; summary of the method: as §2
Homo sapiens [6] = species on record: Homo sapiens; assay: Selectivity for human NTMT1 over human NSD2 T1150A mutant at 100 uM; summary of the method: as §2
Homo sapiens [7] = species on record: Homo sapiens; assay: Selectivity for human NTMT1 over human PRDM9 at 100 uM; summary of the method: as §2
Homo sapiens [8] = species on record: Homo sapiens; assay: Selectivity for human NTMT1 over human PRDMT4 at 100 uM; summary of the method: as §2
Homo sapiens [9] = species on record: Homo sapiens; assay: Selectivity for human NTMT1 over human PRDMT5/MEP50 complex at 100 uM; summary of the method: as §2
Homo sapiens [10] = species on record: Homo sapiens; assay: Selectivity for human NTMT1 over human PRDMT8 at 100 uM; summary of the method: as §2
Homo sapiens [11] = species on record: Homo sapiens; assay: Selectivity for human NTMT1 over human SET1b complex at 100 uM; summary of the method: as §2
Homo sapiens [12] = species on record: Homo sapiens; assay: Selectivity for human NTMT1 over human SETD2 at 100 uM; summary of the method: as §2
Homo sapiens [13] = species on record: Homo sapiens; assay: Selectivity for human NTMT1 over human SMYD1 at 100 uM; summary of the method: as §2
Homo sapiens [14] = species on record: Homo sapiens; assay: Selectivity for human NTMT2 over human ASH1L at 100 uM
Summary of the method: (§3)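 Single-point panel screen against 41 PKMTs, PRMTs, DNMTs and NTMT1/2. Each compound was tested at 100 µM, in duplicate (n=2).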

Homo sapiens [15] = species on record: Homo sapiens; assay: Selectivity for human NTMT2 over human DOT1L at 100 uM; summary of the method: as §3
Homo sapiens [16] = species on record: Homo sapiens; assay: Selectivity for human NTMT2 over human EZH1 complex at 100 uM; summary of the method: as §3
Homo sapiens [17] = species on record: Homo sapiens; assay: Selectivity for human NTMT2 over human G9a at 100 uM; summary of the method: as §3
Homo sapiens [18] = species on record: Homo sapiens; assay: Selectivity for human NTMT2 over human GLP at 100 uM; summary of the method: as §3
Homo sapiens [19] = species on record: Homo sapiens; assay: Selectivity for human NTMT2 over human MLL3 complex at 100 uM; summary of the method: as §3
Homo sapiens [20] = species on record: Homo sapiens; assay: Selectivity for human NTMT2 over human MLL4 complex at 100 uM; summary of the method: as §3
Homo sapiens [21] = species on record: Homo sapiens; assay: Selectivity for human NTMT2 over human NSD2 at 100 uM; summary of the method: as §3
Homo sapiens [22] = species on record: Homo sapiens; assay: Selectivity for human NTMT2 over human NSD2 T1150A mutant at 100 uM; summary of the method: as §3
Homo sapiens [23] = species on record: Homo sapiens; assay: Selectivity for human NTMT2 over human PRDMT1 at 100 uM; summary of the method: as §3
Homo sapiens [24] = species on record: Homo sapiens; assay: Selectivity for human NTMT2 over human PRDMT8 at 100 uM; summary of the method: as §3

- IC50 [1]: 0.89 µM
- IC50 [2]: > 100 µM
- inhibition [3]: Active
- Selectivity ratio (Homo sapiens [4]): > 100
- Selectivity ratio (Homo sapiens [5]): > 100
- Selectivity ratio (Homo sapiens [6]): > 100
- Selectivity ratio (Homo sapiens [7]): > 100
- Selectivity ratio (Homo sapiens [8]): > 100
- Selectivity ratio (Homo sapiens [9]): > 100
- Selectivity ratio (Homo sapiens [10]): > 100
- Selectivity ratio (Homo sapiens [11]): > 100
- Selectivity ratio (Homo sapiens [12]): > 100
- Selectivity ratio (Homo sapiens [13]): > 100
- Selectivity ratio (Homo sapiens [14]): > 100
- Selectivity ratio (Homo sapiens [15]): > 100
- Selectivity ratio (Homo sapiens [16]): > 100
- Selectivity ratio (Homo sapiens [17]): > 100
- Selectivity ratio (Homo sapiens [18]): > 100
- Selectivity ratio (Homo sapiens [19]): > 100
- Selectivity ratio (Homo sapiens [20]): > 100
- Selectivity ratio (Homo sapiens [21]): > 100
- Selectivity ratio (Homo sapiens [22]): > 100
- Selectivity ratio (Homo sapiens [23]): > 100
- Selectivity ratio (Homo sapiens [24]): > 100
SMILES: N=C(N)NCCC[C@H](NC(=O)[C@H](CCCCN)NC(=O)[C@@H]1CCCN1C(=O)Cc1ccc(O)cc1)C(N)=O
